# Screens deposited in PubChem by several laboratories.
# SENP7 block – SENP7 protease inhibitors, primary screen, biochemical, luminescence, uHTS. recombinant SENP7, Z-RLRGG-aminoluciferin luminescence, 40 min. Sentrin-specific protease 7 (Homo sapiens), Q9BQF6. inhibition, % at 5 µM. actives 1.5% (n = 330,000);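 active = inhibition above about 50% at the single test dose, limit read from the data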;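 also: plate controls were DMSO with enzyme for no effect and no enzyme buffer wells for full effect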
# SENP6 block – SENP6 protease inhibitors, primary screen, biochemical, luminescence, uHTS; Recombinant SENP6 catalytic domain, aminoluciferin luminescence; inhibition, % at 10 µM; Sentrin-specific protease 6 (Homo sapiens), Q9GZR1; actives 1.8% (n = 330,000); AID 2599, 2010;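 active = inhibition above about 50% at the single tested dose, limit read from the data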;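 also: plate controls were DMSO wells with enzyme for no effect and DMSO wells lacking enzyme for full effect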
# Target sequence (Q9GZR1 628-1112 limits assumed): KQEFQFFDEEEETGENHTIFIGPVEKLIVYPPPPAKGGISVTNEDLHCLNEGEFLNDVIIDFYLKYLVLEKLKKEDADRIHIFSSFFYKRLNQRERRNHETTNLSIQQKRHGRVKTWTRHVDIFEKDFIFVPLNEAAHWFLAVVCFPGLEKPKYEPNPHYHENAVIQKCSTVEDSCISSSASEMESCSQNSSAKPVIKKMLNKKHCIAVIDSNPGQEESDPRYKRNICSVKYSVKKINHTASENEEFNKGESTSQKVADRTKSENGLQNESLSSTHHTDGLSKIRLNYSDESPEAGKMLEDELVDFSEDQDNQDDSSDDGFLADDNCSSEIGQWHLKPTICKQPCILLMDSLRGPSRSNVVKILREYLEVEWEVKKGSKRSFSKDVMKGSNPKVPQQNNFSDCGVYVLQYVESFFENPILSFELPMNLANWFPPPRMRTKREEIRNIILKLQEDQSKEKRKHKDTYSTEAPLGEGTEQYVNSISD
# UCH37 DUB inh – inhibitors of human UCH37 deubiquitinase, primary screen, biochemical, Ub-AMC cleavage, fluorescence; Ubiquitin carboxyl-terminal hydrolase isozyme L5 (Homo sapiens), Q9Y5K5; purified proteasome/UCH37; inhibition, % (concentration not given with the values); actives 0.33% (n = 330,000); AID 588478, 2011;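 active = mean inhibition over replicate wells above about 20%, limit read from the data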;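 also: 0% = compound-free wells with enzyme and 100% = wells lacking proteasome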
#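 Material: Human UCH37 enzyme supplied as purified proteasome complex | Schedule: 30 min compound-proteasome preincubation then 25 min substrate reaction, room temperature | Detection: AMC fluorescence from Ub-AMC cleavage, excitation 355 nm, emission 460 nm | Benchmarks: Wells without proteasome as full block, compound-free enzyme plus substrate as uninhibited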
# SENP8 block-1 – human SENP8 protease inhibitors, primary screen, biochemical, fluorescence, Nedd8 protein substrate, uHTS; Sentrin-specific protease 8 (Homo sapiens), Q96LD8; recombinant SENP8; inhibition, % at 20 µM; actives 0.64% (n = 360,000); AID 602440, 2012; in the data active = inhibition mostly above about 40%, no sharp cut-off; inactive = mostly below about 27%
# Target sequence (Q96LD8 whole entry, looked up): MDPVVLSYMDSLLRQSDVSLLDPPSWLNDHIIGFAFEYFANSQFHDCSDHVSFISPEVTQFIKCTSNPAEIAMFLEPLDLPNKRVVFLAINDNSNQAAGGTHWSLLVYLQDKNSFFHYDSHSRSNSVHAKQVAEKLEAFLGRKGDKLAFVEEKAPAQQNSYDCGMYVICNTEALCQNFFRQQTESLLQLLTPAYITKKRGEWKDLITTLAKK
# SENP1 FRET inh – human SENP1 catalytic domain inhibitors, primary screen, biochemical, FRET, uHTS; recombinant SENP1 catalytic domain, CyPet-SUMO1-YPet FRET cleavage; actives 0.21% (n = 360,000); inhibition, % at 10 µM; Sentrin-specific protease 1 (Homo sapiens), Q9P0U3;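 active = inhibition at least 30% at 10 µM, raw YFP signal under a set limit, fluorescence ratio 0.5 to 1.5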;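 also: 0% = enzyme with DMSO and 100% = no enzyme wells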
#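 Material: hSENP1 catalytic domain, recombinant; medium: Tris pH 8 with BME, BSA, NP40 and catalase; compound: single concentration of 10 µM compound, 0.5% DMSO final; technique: FRET read of cyan and yellow fluorescence; timing: 50 min enzyme reaction, room temperature, light-protected; reagent: SFCypet-SUMO1-SFYpet substrate at 25 nM; control set: no-enzyme low, enzyme-DMSO high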
# SENP8 block-2 – SENP8 protease inhibitors, primary screen, biochemical, luminescence | inhibition, % at 10 µM | purified SENP8, Z-RLRGG-aminoluciferin cleavage | Sentrin-specific protease 8 (Homo sapiens), Q96LD8 | actives 1.2% (n = 330,000) | AID 2540, 2010; in the data active = inhibition above about 50%
# SENP1 inh conf – human SENP1 catalytic domain inhibitors, confirmation, biochemical, FRET endpoint, single concentration. shares compounds with SENP1 FRET inh. recombinant SENP1, CyPet-SUMO1-YPet FRET cleavage. inhibition, % at 10 µM. actives 34% (n = 520). AID 651678, 2012; in the data active = inhibition mostly above about 35%, no sharp cut-off; inactive = mostly below about 32%;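 also: 0% = enzyme with DMSO and 100% = no enzyme control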
# SENP1 kinetic – human SENP1 catalytic domain inhibitors, confirmation, biochemical, kinetic FRET, single concentration; AID 651690, 2012; inhibition, % at 10 µM; shares compounds with SENP1 FRET inh; recombinant SENP1, CyPet-SUMO1-YPet FRET kinetic cleavage; actives 26% (n = 520); in the data active = inhibition mostly above about 32%, no sharp cut-off; inactive = mostly below about 29%;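 also: 0% = DMSO with enzyme and 100% = no enzyme substrate only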
# The depositor's hits bear a star; i = inactive; . = not tested or not shown. This is a sample that favours compounds with a hit; in the whole collection about 2.6% have one here.
SMILES,SENP7 block,SENP6 block,UCH37 DUB inh,SENP8 block-1,SENP1 FRET inh,SENP8 block-2,SENP1 inh conf,SENP1 kinetic
O=C(NNc1nc2c(F)cccc2s1)c1cc(=O)c2ccccc2o1,74*,98*,.,23,33*,94*,66*,57*
COc1cccc(C=NNc2nc(Nc3ccccc3)nc(-n3nc(C)cc3C)n2)c1O,.,.,2,.,.,.,.,.
Cc1ccc(OCC(=O)NN=Cc2ccncc2)cc1C,.,.,1,.,.,.,.,.
COc1ccccc1C(=O)O/N=C(\N)c1ccc(Cl)cc1,24,-1,1,0,2,13,.,.
Nc1cc2cccnc2cc1Cl,.,.,-27,-374,42*,.,19,4
O=S(=O)(N/N=C/c1ccc(N2CCOCC2)cc1)c1ccccc1,2,-35,.,13,37*,8,32,25
O=C(c1cc2c(s1)CCCC2)N1CCN(Cc2ccc3c(c2)OCO3)CC1,3,6,2,34,1,-2,.,.
O=C(CN1CCSC1=NCc1ccccc1)c1ccc(Cl)c(Cl)c1,-6,-21,0,18,40*,-14,-13,-5
O=C1C2=C(SCCS2)C(=O)N1c1ccccc1,-2,-9,3,22,36*,-2,21,29
Cc1c(O)ccc(/C(Cc2ccc3ccccc3n2)=N\O)c1O,-3,-12,.,12,-3,-4,.,.
Nc1cc2c(cc1[N+](=O)[O-])-c1ccccc1C2=NO,.,.,.,23,32*,.,36,11
Cc1ccc(C(=O)Oc2ccc(C=NNC(N)=O)cc2)cc1,.,.,3,.,.,.,.,.
COc1ccc(/C=C2\SC(=S)N(CCC(=O)NC3=NCCS3)C2=O)cc1OC,11,14,8,18,53*,8,9,17
COc1cc(Cn2c3ccc(NC(=O)CC(C)C(F)(F)F)cc3c(=O)n2C)ccc1F (stereo not drawn),.,.,.,i,31*,.,9,10
Cc1c(N2C(=O)/C(=C/c3ccc(N(C)C)cc3)N(C)C2=S)c(=O)n(-c2ccccc2)n1C,.,.,19,44*,67*,.,55*,38*
CCc1noc(C)c1C(=O)Nc1nc2ccc(S(C)(=O)=O)cc2s1,25,41,6,-262,-7,4,.,.
Cn1c2ccccc2c(=O)c2ccc(C#Cc3ccccn3)cc21,3,13,-17,.,.,-12,.,.
CCCN(CCC)Cc1c(C(=O)NN=CCCc2ccccc2)nnn1-c1nonc1N,.,.,3,.,.,.,.,.
Cc1cc(C)n2nc(C(=O)NN=Cc3cccs3)nc2n1,.,.,12,.,.,.,.,.
CN(C)c1ccc(/C=N/NC(=O)C(=O)/C=C2\NC3(CCCC3)Cc3ccccc32)cc1,-7,-27,.,16,53*,-11,37*,28
O=C1/C(=C/c2ccc([N+](=O)[O-])cc2)C=C(c2ccccc2)N1c1ccccc1,2,2,7,2,40*,0,-4,-2
CC(=NNC(=O)c1ccn(C)n1)c1ccncc1,.,.,5,.,.,.,.,.
COC(=O)/C=c1/s/c(=C(\C#N)C(=O)NCc2ccco2)n(-c2ccc(C)cc2)c1=O,-1,-4,.,3,37*,-5,12,10
CCOC(=O)C1=C(c2ccccc2)NC(=O)NC1c1cc(Cl)c(O)c(OC)c1 (stereo not drawn),-8,12,4,11,32*,0,30,23
CCOc1ccc(/C=C2\SC(=S)N(C(C(=O)O)c3ccccc3)C2=O)cc1OC (stereo not drawn),12,6,8,8,-62,-1,.,.
SMILES,SENP7 block,SENP6 block,UCH37 DUB inh,SENP8 block-1,SENP1 FRET inh,SENP8 block-2,SENP1 inh conf,SENP1 kinetic
COc1ccc(NS(=O)(=O)c2cccc(C(=O)NN=Cc3ccc4c(c3)OCCO4)c2)cc1,.,.,-4,.,.,.,.,.
COc1ccc(-n2sc3ccccc3c2=O)cc1,.,.,.,23,2,.,.,.
O=C1c2cc(Cl)ccc2-c2c(O)cc(Cl)cc21,.,.,3,27,49*,.,19,15
NS(=O)(=O)c1ccc(CNC(=S)NC2CCCCC2)cc1,-5,-20,3,16,40*,-3,-5,-5
Cc1nn(-c2ccccc2Cl)c(Cl)c1C=NNc1cccc(C(=O)O)c1,.,.,1,.,.,.,.,.
Cc1ccnc(NC(=O)COc2ccccc2[N+](=O)[O-])c1,.,.,.,-2,-2,.,.,.
N#CCSc1ccccc1NC(=O)CN1C(=O)C(=O)N(Cc2ccccc2)C1=O,-1,3,1,3,38*,1,14,11
O=C(OCc1ccc(O)cc1)c1c(-c2ccsc2)oc2ccc(N3CCOCC3)cc12,-2,-10,-1,-146,36*,1,19,21
CCCN(CC(=O)Nc1ccccc1C)C(=O)CCN1C(=O)c2cccc([N+](=O)[O-])c2C1=O,-3,-10,6,15,38*,-3,19,20
O=C(N/N=C/c1ccc(N2CCOCC2)cc1)c1ccc(O)cc1,5,3,.,-369,34*,17,25,17
CCOc1cc(C=NO)ccc1OCc1ccc(C)cc1,.,.,6,.,.,.,.,.
CSc1ccccc1NC(=S)NN=Cc1cccn1Cc1ccc(F)cc1,.,.,7,.,.,.,.,.
CC(=NNC(=O)c1ccc(O)cc1)c1cccc(NC(=O)c2ccc(Cl)cc2)c1,.,.,1,.,.,.,.,.
O=c1cc(-c2ccccc2)oc2cc(O)cc(O)c12,23,35,3,15,3,43,.,.
Cc1ccc(-c2csc3nc(-c4ccncc4)[nH]c(=O)c23)cc1,-7,-11,-139,-418,43*,-8,40*,31
CC(=NNc1ccc([N+](=O)[O-])cc1)c1ccc2c(c1)OCO2,.,.,3,.,.,.,.,.
CCOC(=O)C1=C(COC(=O)c2ccc3ccccc3c2O)NC(=O)NC1C (stereo not drawn),-4,19,-25,i,38*,-2,2,-1
